Our source for the ED50, Max response and EC50 values is ChEMBL document CHEMBL1127795, “Small-molecule immunostimulants. Synthesis and activity of 7,8-disubstituted guanosines and structurally related compounds” (1994).

Assay [1] is filed under the species Mus musculus. Put plainly: Effective dose for its ability to act as B-cell mitogens (mitogenicity); Neg indicates a response lower than vehicle control. Type of assay: functional. A digest of the protocol:
(§1)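 CBA/CaJ mouse spleen cells (1 × 10⁵/0.2 mL) exposed to graded compound concentrations, dissolved in water or DMSO and diluted in medium, for 24 h. [³H]thymidine then added for a further 24 h; incorporation by scintillation counting. ED50 and maximal response expressed relative to a concurrently run standard (loxoribine in most cases).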

For assay [2], the species on record is Mus musculus. Put plainly: Percent of maximum response was tested for its ability to act as B-cell mitogens (mitogenicity). Type of assay: functional. An outline of the steps:
as §1

For assay [3], the species on record is Mus musculus. Put plainly: Percent of maximum response was tested to augment the antibody response of B cells to sheep red blood cell challenge. It is filed as functional. An outline of the steps: (§2)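 CBA/CaJ spleen cells depleted of T cells with anti-T cell monoclonal antibody (1:1000, 30 min, 4 °C) then complement (37 °C, 45 min). Cultured ± 0.1% SRBC antigen in serum-containing medium with compound from zero to 10⁻³ M for 4 d. Plaque-forming cells counted in agarose with guinea pig complement. ED50 and maximal response relative to a concurrent standard.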

The species named for assay [4] is Mus musculus. Put plainly: Augment antibody response of B cells to sheep red blood cell (SRBC) challenge (adjuvanticity). It is filed as functional. The settings on record: read-out: ED50 (the source's name). An outline of the steps: as §2
For assay [5], the system named is YAC-1. Description: Stimulation of natural killer (NK) response in Yac-1 cell line (mouse, lymphoma). The settings on record: read-out: ED50 (the source's name). It is filed as functional.
The test system of assay [6] is YAC-1. Put plainly: Percent of maximum response was tested for its ability to stimulate the natural killer response in murine in vitro cell assays. Type of assay: functional, Mus musculus.
The species named for assay [7] is Mus musculus. Put plainly: Tested to augment the antibody response of B cells to sheep red blood cell (SRBC) challenge (adjuvanticity); Neg indicates a response lower than vehicle control. Type of assay: functional, cell-based. An outline of the steps: as §2
The species named for assay [8] is Mus musculus. Put plainly: Ability to act as B-cell mitogens. As to conditions: read-out: ED50 (the source's name). Type of assay: functional. An outline of the steps: as §1
Assay [9] has as its system YAC-1. Put plainly: Stimulation of natural killer (NK) response in Yac-1 cell line (mouse, lymphoma); Neg indicates a response lower than vehicle control. It is filed as functional, cell-based.

The structures appear in SMILES notation.

For `C=CCn1c(=O)n([C@@H]2O[C@H](CO)[C@H]3OC(C)(CCC(=O)OCC)O[C@H]32)c2nc(N)nc(O)c21` (stereo not given in full), in assay [1], the ED50 entry was “Negative”. In addition, the Max response was found to be 0% in [2], 44% in assay [3] and 19% in assay [6]. Moreover, the EC50 in assay [4] worked out at 139 µM; in [5], 150 µM.

Take `CC1OC(n2c(=O)n(C)c3c(O)nc(N)nc32)[C@H](O)[C@@H]1O` (stereo not given in full): the ED50 result in assay [7] was “Negative”. This compound had a Max response in [3] of 0%.

In the case of `Nc1nc(O)c2c(n1)n(C1OC(CO)[C@@H](O)[C@H]1O)c(=O)n2Cc1ccc(Cl)c(Cl)c1` (stereo not given in full), the ED50 result in assay [1] and in assay [7] was “Negative” throughout. The Max response in assay [2] stood at 0%; in assay [3] it was 55%; in assay [6], 15%. Besides, the EC50 in [5] came out at 110 µM.

`C=CCn1c(=O)n(CCc2ccc(OC)c(OC)c2)c2nc(N)nc(O)c21`: the ED50 result in assay [7] was “Negative”. In addition, the Max response in assay [3] was determined as 0%.

As to `C=CCn1c(=S)n(COCCO)c2nc(N)nc(O)c21`, the EC50 in assay [8] amounted to 13 µM; in assay [4], 14 µM; in assay [5], 55 µM. The Max response in [2] was determined as 7%; in assay [3], 9%; in [6], 28%.

As to `CCCn1c(=O)n(C2CCC(CO)O2)c2nc(N)nc(O)c21` (stereo not given), the EC50 in assay [8] was 52 µM; in assay [4], 6 µM; in [5], 14 µM. Further, the values for the Max response in [2], in [3] and in assay [6] were 84%, 118% and 102%, respectively.

As for `CCCn1c(=O)n(C2CCC(COC(C)=O)O2)c2nc(NC(C)=O)nc(O)c21` (stereo not given), the EC50 in [8] is 80 µM; in assay [4] it was 154 µM. The values for the Max response in assay [2], in assay [3] and in [6] were 11%, 100% and 0%, respectively. The ED50 result in assay [9] was “Negative”.

On to `C=CCn1c(=O)n(C2CCC(CO)C2)c2nc(N)nc(O)c21` (stereo not given), for which the ED50 result in [1] was “Negative”. Besides, the Max response is 0% in assay [2] and 26% in [3]. Besides, the EC50 in [4] was found to be 226 µM.

As to `C=CCn1c(=O)n(C2OC(COC(=O)CCC)[C@@H](OC(=O)CCC)[C@H]2OC(=O)CCC)c2nc(NC(=O)CCC)nc(O)c21` (stereo not given in full), the Max response in [3] came to 109%; in assay [6] it was 12%. For the same compound, in assay [4], the EC50 is 53 µM. In addition, the ED50 entry in assay [9] was “Negative”.

Take `Nc1nc(O)c2nc3n(c2n1)COCCO3`: the ED50 result in assay [7] and in [9] was “Negative” throughout. The Max response is 0% in assay [3] and 6% in assay [6].

In the case of `C=CCn1c(=S)n(C2OC(COC(=O)c3ccccc3)[C@H]3OC(C)(C)O[C@@H]23)c2nc(N)nc(O)c21` (stereo not given in full), the ED50 entry in assay [1] was “Negative”. In addition, the Max response in assay [2] is 0%; in assay [3] it was 77%. Further, the EC50 in assay [4] came to 47 µM.

As for `C=CCn1c(=O)n(C2OC(CO[Si](C)(C)C(C)(C)C)[C@@H](O)[C@H]2O)c2nc(N)nc(O)c21` (stereo not given in full), the Max response in assay [3] is 5%; in assay [6], 6%. The EC50 in assay [4] turned out to be 1 µM. Also, the ED50 entry in assay [9] was “Negative”.

As to `C=CCN1C(=C(C(=O)OCC)C(=O)OCC)N([C@H]2OC(CO)[C@H]3OC(C)(C)O[C@H]32)c2nc(N)nc(O)c21` (stereo not given in full), in [7], the ED50 entry is “Negative”. Further, the Max response in assay [3] stood at 0%.

Regarding `C=CCn1c(=S)n(C2OC(COC(C)=O)[C@@H](OC(C)=O)[C@H]2OC(C)=O)c2nc(NC(C)=O)nc(O)c21` (stereo not given in full), the EC50 in assay [8] came to 295 µM; in [4] it was 7 µM; in [5], 5 µM. Further, the Max response in [2] was 134%; in assay [3] it was 60%; in assay [6] it was 77%.

With `Nc1nc(O)c2c(n1)n(C1OC(CO)[C@@H](O)[C@H]1O)c(=O)n2Cc1ccc(OCc2ccccc2)cc1` (stereo not given in full), the values for the Max response in assay [3] and in assay [6] were 5% and 6%, respectively. In [4], the EC50 is 8 µM. For the same compound, the ED50 entry in assay [9] was “Negative”.

As for `CCCCCCCCCCn1c(=O)n(C2OC(CO)[C@@H](O)[C@H]2O)c2nc(N)nc(O)c21` (stereo not given in full), the ED50 result in assay [1] and in [7] was “Negative” throughout. Besides, the Max response in [2] and in assay [3] was 0% in each case.

For the compound `CCCn1c(=O)n(C2OC(COP(=O)([O-])[O-])[C@@H](O)[C@H]2O)c2nc(N)nc(O)c21.[Li+].[Li+]` (stereo not given in full), the values for the EC50 in assay [8] and in assay [4] were 82 µM and 15 µM, respectively. The Max response is 57% in [2], 76% in assay [3] and 15% in assay [6]. In assay [9], the ED50 result is “Negative”.

For the compound `Nc1nc(O)c2c(n1)n(C1OC(CO)[C@@H](O)[C@H]1O)c(=O)n2CCN1CCCCC1` (stereo not given in full), the ED50 result in [1] and in assay [7] was “Negative” throughout. Also, the Max response in assay [2] and in assay [3] was 0% in each case.

Turning to `C=CCn1c(=O)n(CCCCO)c2nc(N)nc(O)c21`, the EC50 in assay [8] is 52 µM. Moreover, the Max response in assay [2] worked out at 16%; in [3] it was 12%. In assay [7], the ED50 result is “Negative”.

As to `C=CCn1c(=O)n([C@@H](CO)OC(CO)CO)c2nc(N)nc(O)c21`, the EC50 in assay [8] is 37 µM. Further, the Max response in [2] is given as 6%; in assay [3], 0%. The ED50 entry in assay [7] was “Negative”.

Take `C=CCn1c(=O)n([C@H]2CO[C@@H](CO)C2)c2nc(N)nc(O)c21`: the EC50 in assay [8] worked out at 272 µM; in assay [4], 83 µM. Further, the Max response came out at 16% in [2], 10% in [3] and 0% in assay [6]. Moreover, the ED50 result in [9] is “Negative”.

As to `C=CCn1c(=O)n(C2OC(CO)[C@@H](O)C2O)c2nc(N)nc(O)c21` (stereo not given in full), the EC50 in assay [8] amounted to 233 µM; in [4] it was 17 µM; in assay [5] it was 60 µM. In addition, the values for the Max response in assay [2], in [3] and in assay [6] were 76%, 143% and 68%, respectively.

Consider `C=CCn1c(=O)n(C2OC(COC(=O)COC)[C@@H](OC(=O)COC)[C@H]2OC(=O)COC)c2nc(NC(=O)COC)nc(O)c21` (stereo not given in full), for which the figures for the EC50 in assay [8], in assay [4] and in [5] were 819 µM, 28 µM and 150 µM, respectively. Further, the figures for the Max response in assay [2], in assay [3] and in assay [6] were 53%, 216% and 60%, respectively.

Take `Nc1nc(O)c2nc(S)n(COCCO)c2n1`: the ED50 entry in [7] is “Negative”. Further, the Max response in assay [3] worked out at 0%; in assay [6], 26%. In assay [5], the EC50 was determined as 3 µM.

Consider `Nc1nc(O)c2c(n1)n(C1OC(CO)[C@@H](O)[C@H]1O)c(=O)n2CC(=O)c1ccc(Cl)cc1` (stereo not given in full), for which the ED50 entry in [1] is “Negative”. In addition, the Max response is 0% in [2] and 23% in [3]. Further, the EC50 in [4] was 1620 µM.

For `C=CCn1c(=O)n([C@@H]2O[C@H](CO)[C@H]3OC(=O)O[C@H]32)c2nc(N)nc(O)c21`, the results for the EC50 in [8], in [4] and in assay [5] were 47 µM, 3 µM and 20 µM, respectively. The Max response is 97% in assay [2], 50% in assay [3] and 90% in assay [6].

With `C=CCn1c(=O)n(C2OC(CO[Si](c3ccccc3)(c3ccccc3)C(C)(C)C)[C@@H](O)[C@H]2O)c2nc(N)nc(O)c21` (stereo not given in full), the Max response was 33% in assay [3] and 15% in assay [6]. Besides, the EC50 in assay [4] was 18 µM. For the same compound, in assay [9], the ED50 result was “Negative”.

Take `C=CCn1c(=O)n(CCCC)c2nc(N)nc(O)c21`: the EC50 is 11 µM in assay [8], 2 µM in [4] and 4 µM in [5]. The Max response in assay [2] is 36%; in [3], 77%; in assay [6], 21%.

`Cn1c(=O)n(C2OC(CO)[C@@H](O)[C@H]2O)c2nc(N)nc(O)c21` (stereo not given in full): the EC50 in assay [8] amounted to 120 µM; in [4] it was 10 µM; in assay [5], 56 µM. In addition, the results for the Max response in assay [2], in [3] and in [6] were 100%, 99% and 72%, respectively.

Turning to `N#Cc1cccc(Cn2c(=O)n(C3OC(CO)[C@@H](O)[C@H]3O)c3nc(N)nc(O)c32)c1` (stereo not given in full), the figures for the Max response in [3] and in assay [6] were 16% and 11%, respectively. In assay [4], the EC50 turned out to be 3 µM. Besides, the ED50 result in assay [9] is “Negative”.

`C=CCn1c(=O)n([C@@H]2O[C@H](CO)[C@H]3OC(C)(CCC(=O)O)O[C@H]32)c2nc(N)nc(O)c21` (stereo not given in full): in assay [6], the Max response is reported as 0%. Moreover, in assay [9], the ED50 result was “Negative”.

In the case of `N#Cc1ccc(Cn2c(=O)n(C3OC(CO)[C@@H](O)[C@H]3O)c3nc(N)nc(O)c32)cc1` (stereo not given in full), the figures for the Max response in [3] and in assay [6] were 50% and 0%, respectively. The EC50 in [4] stood at 15 µM. Further, in assay [9], the ED50 entry was “Negative”.

Turning to `C=CCn1c(=S)n(C2OC(CO)[C@@H](O)C(O)[C@H]2O)c2nc(N)nc(O)c21` (stereo not given in full), the Max response in assay [3] amounted to 5%; in assay [6], 3%. Besides, the EC50 in assay [4] came out at 1 µM. Moreover, the ED50 result in assay [9] was “Negative”.
